pEC50, pIC50: −log10 of the molar value.
Assays:
[1] = target: Acetylcholinesterase (Homo sapiens, UniProt P22303); test: Inhibition of recombinant human C-terminal 6His-tagged AChE (Glu32 to Leu614 residues) expressed in CHO cells using acetylthiocholine iodide as substrate preincubated for 5 mins measured after 15 mins by DTNB reagent based assay
Procedure, shortened: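 Enzyme, compounds, acetylthiocholine iodide and DTNB diluted in 100 mM phosphate buffer pH 7.4. AChE was preincubated with the compound at varying concentrations for 5 min at 37 °C. The reaction was started with 1 mM ATCI solution and run 15 min at 37 °C. 2 mM DTNB solution was then added for 5 min. Absorbance read at 412 nm. IC50 set 0.1% DMSO wells as 100% and no-enzyme wells as 0%. Run in triplicate.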

[2] = test system: MDR1; test: Apparent permeability of compound in MDCK-MDR1 cells at 5 uM measured after 2 hrs by LC-MS/MS analysis; type: ADME, cell-based, Canis lupus familiaris; settings: dog
Procedure, shortened: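 MDR1-MDCK monolayers grown to confluence on collagen-coated microporous membranes. Test article dosed at 5 µM apical (A-to-B) or basolateral (B-to-A) in HBSS with 10 mM HEPES, 15 mM glucose, pH 7.4; receiver buffer has 1% BSA. 37 °C, 5% CO2; donor and receiver sampled at 120 min, quantified by LC-MS/MS (ESI). Duplicate determinations; lucifer yellow flux checks monolayer integrity. Efflux ratio = Papp(B-A)/Papp(A-B).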

[3] = target: Histone deacetylase 9 (Homo sapiens, UniProt Q9UKV0); test: Inhibition of recombinant human C-terminal His-tagged HDAC9 (604 to 1066 residues) expressed in baculovirus infected Sf9 cells using fluorogenic HDAC 2A substrate preincubated for 5 mins followed by substrate addition and measured after 30 mins by fluorescence assay
[4] = target: T1, Class 1 histone deacetylase (Homo sapiens, UniProt Q13547+O15379+Q92769+Q9BY41); test: Inhibition of Class 1 HDAC in […] cells assessed as increase in acetylated Histone H3 level measured after 24 hrs by Western blot analysis; type: cell-based; settings: for inhibition: Mus musculus
T1 sequence (O15379 whole entry, looked up): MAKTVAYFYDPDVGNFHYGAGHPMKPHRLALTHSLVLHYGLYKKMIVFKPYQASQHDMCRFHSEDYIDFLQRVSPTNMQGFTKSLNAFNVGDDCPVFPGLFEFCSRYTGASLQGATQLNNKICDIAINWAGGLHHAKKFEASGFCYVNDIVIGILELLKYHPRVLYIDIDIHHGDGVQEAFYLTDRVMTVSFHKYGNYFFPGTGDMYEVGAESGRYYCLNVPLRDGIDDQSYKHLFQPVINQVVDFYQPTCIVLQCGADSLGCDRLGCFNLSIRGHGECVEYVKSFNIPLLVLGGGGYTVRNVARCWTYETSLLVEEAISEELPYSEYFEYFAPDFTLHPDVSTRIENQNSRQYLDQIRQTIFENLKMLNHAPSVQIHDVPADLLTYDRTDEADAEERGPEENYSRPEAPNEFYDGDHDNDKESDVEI
T1 sequence (Q13547 whole entry, looked up): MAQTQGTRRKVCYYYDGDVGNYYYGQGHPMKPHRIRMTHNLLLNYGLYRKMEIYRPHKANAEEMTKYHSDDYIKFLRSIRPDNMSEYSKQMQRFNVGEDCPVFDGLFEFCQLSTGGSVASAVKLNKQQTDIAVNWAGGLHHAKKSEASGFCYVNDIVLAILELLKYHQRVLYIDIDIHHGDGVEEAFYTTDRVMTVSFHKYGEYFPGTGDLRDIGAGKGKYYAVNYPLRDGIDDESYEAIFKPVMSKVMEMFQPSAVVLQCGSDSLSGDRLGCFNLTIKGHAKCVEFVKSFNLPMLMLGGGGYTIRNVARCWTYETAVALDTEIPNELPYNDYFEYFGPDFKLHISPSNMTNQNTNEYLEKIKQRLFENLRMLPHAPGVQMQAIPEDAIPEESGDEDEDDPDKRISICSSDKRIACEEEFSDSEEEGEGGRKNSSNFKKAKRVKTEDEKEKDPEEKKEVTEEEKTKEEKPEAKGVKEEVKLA
T1 sequence (Q92769 whole entry, looked up): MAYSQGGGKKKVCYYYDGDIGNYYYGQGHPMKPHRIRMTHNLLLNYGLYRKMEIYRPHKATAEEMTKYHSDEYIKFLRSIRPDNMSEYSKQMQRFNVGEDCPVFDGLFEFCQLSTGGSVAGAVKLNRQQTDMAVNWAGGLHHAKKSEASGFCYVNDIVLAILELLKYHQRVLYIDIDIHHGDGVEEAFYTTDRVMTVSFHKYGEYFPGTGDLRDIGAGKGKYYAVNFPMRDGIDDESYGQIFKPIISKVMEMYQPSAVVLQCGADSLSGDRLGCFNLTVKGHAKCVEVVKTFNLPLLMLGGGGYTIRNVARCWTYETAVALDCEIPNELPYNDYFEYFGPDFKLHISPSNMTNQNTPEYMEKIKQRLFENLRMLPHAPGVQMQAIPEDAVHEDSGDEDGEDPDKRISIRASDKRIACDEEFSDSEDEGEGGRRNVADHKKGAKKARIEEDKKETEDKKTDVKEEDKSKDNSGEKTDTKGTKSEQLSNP
T1 sequence (Q9BY41 whole entry, looked up): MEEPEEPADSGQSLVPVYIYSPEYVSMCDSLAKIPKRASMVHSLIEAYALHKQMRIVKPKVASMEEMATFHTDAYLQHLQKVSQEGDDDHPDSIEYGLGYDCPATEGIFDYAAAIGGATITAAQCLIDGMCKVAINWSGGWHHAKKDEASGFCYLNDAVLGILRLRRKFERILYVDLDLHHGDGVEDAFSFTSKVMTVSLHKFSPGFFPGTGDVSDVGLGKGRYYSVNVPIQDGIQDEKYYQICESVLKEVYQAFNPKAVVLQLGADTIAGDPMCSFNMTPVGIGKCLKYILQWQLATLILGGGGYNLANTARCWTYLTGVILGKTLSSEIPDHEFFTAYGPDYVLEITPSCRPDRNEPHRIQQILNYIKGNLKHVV

[5] = target: T1, Class 1 histone deacetylase; test: Inhibition of class 1 HDAC in human HeLa cell nuclear extract using Boc-Lys(Ac)-AMC as substrate preincubated for 5 mins followed by substrate addition and measured after 30 mins by fluorescence assay; type: cell-based
[6] = target: T2, Protein deacetylase HDAC6 (Homo sapiens, UniProt Q9UBN7); test: Inhibition of recombinant human full-length N-terminal GST-tagged HDAC6 expressed in baculovirus infected Sf9 insect cells using Boc-Lys(Ac)-AMC as substrate preincubated for 5 mins followed by substrate addition and measured after 30 mins by fluorescence assay
T2 sequence (Q9UBN7 whole entry): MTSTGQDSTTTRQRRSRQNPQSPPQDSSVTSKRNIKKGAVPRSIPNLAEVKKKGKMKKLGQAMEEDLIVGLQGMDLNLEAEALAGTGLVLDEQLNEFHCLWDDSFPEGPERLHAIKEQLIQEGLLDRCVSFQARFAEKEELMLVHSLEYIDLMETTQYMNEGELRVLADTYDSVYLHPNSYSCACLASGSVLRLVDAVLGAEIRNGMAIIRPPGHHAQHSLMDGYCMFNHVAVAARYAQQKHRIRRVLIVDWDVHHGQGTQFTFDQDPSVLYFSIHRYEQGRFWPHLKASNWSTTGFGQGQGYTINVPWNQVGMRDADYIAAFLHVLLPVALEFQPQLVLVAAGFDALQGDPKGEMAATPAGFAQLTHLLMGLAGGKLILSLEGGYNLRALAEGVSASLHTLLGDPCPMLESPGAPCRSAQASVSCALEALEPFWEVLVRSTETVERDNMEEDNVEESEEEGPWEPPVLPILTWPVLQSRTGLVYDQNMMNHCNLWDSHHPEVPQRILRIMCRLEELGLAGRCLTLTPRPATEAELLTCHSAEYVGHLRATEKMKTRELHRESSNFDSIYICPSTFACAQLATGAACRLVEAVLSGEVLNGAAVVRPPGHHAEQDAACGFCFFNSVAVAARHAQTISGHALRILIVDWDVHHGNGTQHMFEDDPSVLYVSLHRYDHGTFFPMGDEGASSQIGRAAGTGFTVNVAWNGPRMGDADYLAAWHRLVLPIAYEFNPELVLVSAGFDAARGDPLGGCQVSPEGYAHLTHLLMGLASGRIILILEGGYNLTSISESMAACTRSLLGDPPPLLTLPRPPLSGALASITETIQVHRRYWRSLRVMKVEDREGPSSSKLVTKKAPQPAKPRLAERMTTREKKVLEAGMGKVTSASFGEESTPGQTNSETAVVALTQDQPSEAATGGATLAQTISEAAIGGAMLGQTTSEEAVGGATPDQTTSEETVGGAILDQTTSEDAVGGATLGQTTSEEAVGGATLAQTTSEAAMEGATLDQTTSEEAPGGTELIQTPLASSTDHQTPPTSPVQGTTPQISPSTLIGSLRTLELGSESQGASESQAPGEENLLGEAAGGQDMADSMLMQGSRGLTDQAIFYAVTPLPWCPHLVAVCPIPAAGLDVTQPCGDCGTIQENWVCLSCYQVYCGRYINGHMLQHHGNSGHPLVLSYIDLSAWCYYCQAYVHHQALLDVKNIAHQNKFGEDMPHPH

[7] = target: T2, Protein deacetylase HDAC6; test: Inhibition of HDAC6 in […] cells assessed as increase in alpha-tubulin acetylation measured after 24 hrs by Western blot analysis; type: cell-based, Mus musculus
[8] = target: Histone deacetylase 3/Nuclear receptor corepressor 2 (HDAC3/NCoR2) (Homo sapiens, UniProt O15379); test: Inhibition of human recombinant C-terminal His-tagged HDAC3 (1 to 428 residues)/N-terminal GST-tagged NCOR2 (395 to 489 residus) expressed in baculovirus infected Sf9 insect cells using fluor de lys SIRT1 as substrate preincubated for 5 mins followed by substrate addition and measured after 30 mins by fluorescence assay
Chain of Histone deacetylase 3/Nuclear receptor corepressor 2 (HDAC3/NCoR2) (O15379 whole entry, the tested form may be a part): as the sequence (O15379 whole entry, looked up) above
Chain of Histone deacetylase 3/Nuclear receptor corepressor 2 (HDAC3/NCoR2) (Q9Y618 whole entry, further chain, the tested form may be a part): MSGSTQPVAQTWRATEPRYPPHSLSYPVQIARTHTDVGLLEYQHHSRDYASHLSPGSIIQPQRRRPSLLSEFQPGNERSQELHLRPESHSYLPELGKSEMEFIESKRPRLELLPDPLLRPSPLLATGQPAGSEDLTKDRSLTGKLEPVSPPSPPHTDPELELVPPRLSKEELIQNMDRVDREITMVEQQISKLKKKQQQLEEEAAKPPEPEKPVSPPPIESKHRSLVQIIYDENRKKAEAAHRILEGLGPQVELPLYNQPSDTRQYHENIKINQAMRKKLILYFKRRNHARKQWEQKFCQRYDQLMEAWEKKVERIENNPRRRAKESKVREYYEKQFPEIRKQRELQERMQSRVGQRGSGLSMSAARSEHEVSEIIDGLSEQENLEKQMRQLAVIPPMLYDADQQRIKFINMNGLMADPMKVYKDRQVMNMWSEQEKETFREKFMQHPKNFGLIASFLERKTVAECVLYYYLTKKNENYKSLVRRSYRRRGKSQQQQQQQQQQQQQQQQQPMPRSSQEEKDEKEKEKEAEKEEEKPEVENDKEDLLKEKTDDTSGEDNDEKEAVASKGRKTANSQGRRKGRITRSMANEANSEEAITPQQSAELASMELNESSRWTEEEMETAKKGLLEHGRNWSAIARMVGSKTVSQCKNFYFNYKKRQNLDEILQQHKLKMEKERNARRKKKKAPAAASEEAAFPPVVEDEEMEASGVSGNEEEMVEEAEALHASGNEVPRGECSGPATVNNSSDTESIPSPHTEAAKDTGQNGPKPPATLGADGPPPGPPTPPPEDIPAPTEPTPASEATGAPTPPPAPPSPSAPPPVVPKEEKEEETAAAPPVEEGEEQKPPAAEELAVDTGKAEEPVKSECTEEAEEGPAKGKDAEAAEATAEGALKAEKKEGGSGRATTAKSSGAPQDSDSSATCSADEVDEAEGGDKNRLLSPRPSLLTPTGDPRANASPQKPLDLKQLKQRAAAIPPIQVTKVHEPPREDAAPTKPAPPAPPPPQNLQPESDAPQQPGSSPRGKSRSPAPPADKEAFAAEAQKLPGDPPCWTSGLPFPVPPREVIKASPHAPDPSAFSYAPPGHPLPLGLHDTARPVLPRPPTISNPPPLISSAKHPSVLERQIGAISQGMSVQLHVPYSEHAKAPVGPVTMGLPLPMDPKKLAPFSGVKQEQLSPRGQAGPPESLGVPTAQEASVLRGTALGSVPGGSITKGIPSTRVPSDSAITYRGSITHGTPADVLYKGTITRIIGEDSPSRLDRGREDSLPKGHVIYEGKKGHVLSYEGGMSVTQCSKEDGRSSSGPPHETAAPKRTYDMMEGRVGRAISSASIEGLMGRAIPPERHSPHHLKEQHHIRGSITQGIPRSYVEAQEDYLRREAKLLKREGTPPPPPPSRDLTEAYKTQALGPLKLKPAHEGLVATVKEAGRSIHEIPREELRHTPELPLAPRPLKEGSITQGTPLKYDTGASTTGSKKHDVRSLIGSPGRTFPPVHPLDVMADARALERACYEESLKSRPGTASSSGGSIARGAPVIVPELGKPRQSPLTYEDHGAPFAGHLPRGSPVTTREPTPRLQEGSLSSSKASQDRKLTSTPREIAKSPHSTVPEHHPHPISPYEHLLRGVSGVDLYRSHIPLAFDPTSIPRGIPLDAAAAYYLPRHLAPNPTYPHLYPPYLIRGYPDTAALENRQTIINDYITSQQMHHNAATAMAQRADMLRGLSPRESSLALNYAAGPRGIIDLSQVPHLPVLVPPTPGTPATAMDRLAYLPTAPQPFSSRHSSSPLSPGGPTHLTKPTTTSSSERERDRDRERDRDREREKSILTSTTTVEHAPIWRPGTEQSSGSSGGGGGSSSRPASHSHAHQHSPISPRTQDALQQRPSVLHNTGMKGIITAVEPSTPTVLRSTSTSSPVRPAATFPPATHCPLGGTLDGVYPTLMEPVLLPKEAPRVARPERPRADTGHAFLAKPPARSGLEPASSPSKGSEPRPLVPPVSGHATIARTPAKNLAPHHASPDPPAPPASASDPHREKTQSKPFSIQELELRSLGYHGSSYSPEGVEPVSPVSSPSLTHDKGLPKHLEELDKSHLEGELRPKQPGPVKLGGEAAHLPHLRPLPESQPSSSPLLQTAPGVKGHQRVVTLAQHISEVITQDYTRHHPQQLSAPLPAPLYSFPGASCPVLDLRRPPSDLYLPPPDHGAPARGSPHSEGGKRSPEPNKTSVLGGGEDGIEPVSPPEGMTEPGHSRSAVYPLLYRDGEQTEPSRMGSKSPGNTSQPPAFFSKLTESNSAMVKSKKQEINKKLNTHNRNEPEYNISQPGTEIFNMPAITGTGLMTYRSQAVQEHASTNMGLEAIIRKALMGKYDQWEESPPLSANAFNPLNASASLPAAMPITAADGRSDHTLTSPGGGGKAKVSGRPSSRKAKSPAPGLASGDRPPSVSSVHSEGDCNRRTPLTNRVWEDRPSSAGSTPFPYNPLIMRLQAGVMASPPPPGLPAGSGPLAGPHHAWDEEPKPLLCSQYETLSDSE

[9] = target: Histone deacetylase 1 (Homo sapiens, UniProt Q13547); test: Inhibition of recombinant human C-terminal FLAG/His-tagged HDAC1 (1 to 482 residues) expressed in Sf9 insect cells using fluor de lys SIRT1 as substrate preincubated for 5 mins followed by substrate addition and measured after 30 mins by fluorescence assay
Chain of Histone deacetylase 1 (Q13547 whole entry, the tested form may be a part): as the sequence (Q13547 whole entry, looked up) above

[10] = target: Histone deacetylase 2 (Homo sapiens, UniProt Q92769); test: biochemical; type: cell-based, Sf9
Chain of Histone deacetylase 2 (Q92769 whole entry): as the sequence (Q92769 whole entry, looked up) above

[11] = test system: Hippocampal neurone; test: Induction of neurite outgrowth in Sprague-Dawley rat primary hippocampal neurons assessed as increase in number of axonal and dendritic neurite incubated for 3 days by DAPI staining based immunofluorescence microscopic analysis; type: functional; settings: time 3.0 day
Procedure, shortened: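 Primary hippocampal neurons from embryonic Sprague-Dawley rats, plated on poly-D-lysine and kept in B27-neurobasal medium. Treated with DMSO or compound from DIV3 for three days, fixed at DIV6 in 4% paraformaldehyde. Axons stained with anti-tau, dendrites with anti-MAP2, nuclei with DAPI; fluorescence microscopy. At least 20 neurons traced for number and length of primary, secondary and tertiary neurites.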

[12] = Half life in human liver microsomes at 1 uM preincubated for 3 mins followed by NADPH addition and measured up to 60 mins by LC-MS/MS analysis; type: ADME, Microsome; settings: time <=63 min
Procedure, shortened: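 Mixed-gender human liver microsomes with test article at 1 µM final. Testosterone (5 µM) run separately as control. Mixture without cofactor equilibrated 3 min at 37 °C in a shaking water bath, then started with cofactor. Aliquots taken at 0, 10, 20, 30 and 60 min. CLint = k/P, where k is the elimination rate constant and P is the incubation protein concentration.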

Chain of Acetylcholinesterase (P22303 whole entry): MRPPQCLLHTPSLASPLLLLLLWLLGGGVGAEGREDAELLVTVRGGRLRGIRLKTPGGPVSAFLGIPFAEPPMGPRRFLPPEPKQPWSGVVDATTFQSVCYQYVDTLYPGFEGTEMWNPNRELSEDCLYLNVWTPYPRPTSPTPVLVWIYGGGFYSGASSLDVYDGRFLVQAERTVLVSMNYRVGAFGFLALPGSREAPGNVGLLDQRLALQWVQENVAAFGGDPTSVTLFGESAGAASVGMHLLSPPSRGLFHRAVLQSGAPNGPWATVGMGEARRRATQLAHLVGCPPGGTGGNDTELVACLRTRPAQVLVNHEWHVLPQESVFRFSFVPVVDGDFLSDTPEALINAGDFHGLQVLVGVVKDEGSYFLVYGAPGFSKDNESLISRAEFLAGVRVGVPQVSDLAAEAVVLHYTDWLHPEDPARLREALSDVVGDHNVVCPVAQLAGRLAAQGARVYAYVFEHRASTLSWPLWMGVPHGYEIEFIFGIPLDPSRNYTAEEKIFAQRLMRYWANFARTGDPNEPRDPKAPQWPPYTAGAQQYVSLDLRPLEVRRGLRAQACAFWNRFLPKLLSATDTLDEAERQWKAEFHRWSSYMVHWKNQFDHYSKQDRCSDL

O=C(NO)c1ccc(Nc2c3ccccc3nc3ccc(Br)cc23)cc1
pIC50 [1]: 6.06 | Papp at 2 h, 5 µM [2]: 4.57 ×10⁻⁶ cm/s | pIC50 [3]: 5.26 | EC50 [4]: 580 nM | inhibition [4]: Dose-dependent effect | IC50 [5]: 160 nM | pIC50 [6]: 7.59 | pEC50 [7]: 5.10 | pIC50 [8]: 6.48 | pIC50 [9]: 7.05 | pIC50 [10]: 6.32 | Activity [11]: Dose-dependent effect | half-life at 1 µM [12]: 37.9 min

O=C(NO)c1ccc(Nc2c3ccccc3nc3ccccc23)cc1
pIC50 [1]: 6.14 | Papp at 2 h, 5 µM [2]: 2.72 ×10⁻⁶ cm/s | pIC50 [3]: 6.24 | EC50 [4]: 7960 nM | inhibition [4]: Dose-dependent effect | IC50 [5]: 550 nM | pIC50 [6]: 7.60 | pEC50 [7]: 5.10 | pIC50 [8]: 5.91 | pIC50 [9]: 6.47 | pIC50 [10]: 5.80 | Activity [11]: Dose-dependent effect | half-life at 1 µM [12]: 33.9 min

Source: ChEMBL document CHEMBL4680220, “Synthesis and biological evaluation of acridine-based histone deacetylase inhibitors as multitarget agents against Alzheimer's disease” (Eur J Med Chem, 2020)
